Results from ChEMBL document CHEMBL1629579, “Correlating echinocandin MIC and kinetic inhibition of fks1 mutant glucan synthases for Candida albicans: implications for interpretive breakpoints” (Antimicrob Agents Chemother, 2009).
Values after ≈ are worked out from the molar mass of the structure shown. Numbered stars: 1 amine (or outer) side, 2 acyl side, 3 side chain; on linkers, the order of the positions; unused ones are H or OH. Bridge positions count the residues as written; N and C are the ends. Square brackets hold non-standard residues; d marks the D form. Peptide text beside a SMILES is read from it. * marks the point of attachment. pTerphenylCO(4''-OnC5H11) = CCCCCOc1ccc(-c2ccc(-c3ccc(C(=O)*)cc3)cc2)cc1; Orn(4R-OH,5R-OH) = O=C([C@H](C[C@@H](O)[C@@H](O)N[*:3])N[*:1])[*:2]; hTyr(3S-OH,4S-OH) = N[C@H](C(=O)O)[C@H](O)[C@@H](O)c1ccc(O)cc1; Pro(3S-OH,4S-Me) = C[C@H]1CN[C@H](C(=O)O)[C@H]1O; Hyp = O=C(O)[C@@H]1C[C@@H](O)CN1

Columns and labels:
[1] = Inhibition of Candida albicans 119 1,3-beta-D-glucan synthase subunit FKS1p T1921C mutant
Method in brief: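 Product-entrapped glucan synthase from YPD-grown cells (37°C, early stationary phase) in a filtration polymerization assay with [3H]UDPG. Echinocandin serial dilutions were added, with 1% DMSO in controls for anidulafungin. Reactions were started with enzyme, run 60 min at 25°C and stopped on ice. IC50 came from a variable-slope sigmoidal fit, in triplicate.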

[2] = Inhibition of Candida albicans 5415 1,3-beta-D-glucan synthase subunit FKS1p T1933C mutant
Method in brief: (§1)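 Enzyme is product-entrapped 1,3-β-D-glucan synthase, enriched from membranes of each strain grown at 37°C with shaking in YPD broth to early stationary phase. Filtration polymerization assay uses [3H]UDPG, started by adding enzyme and run 60 min at 25°C. Echinocandins are added as serial dilutions, with 1% DMSO controls for anidulafungin. IC50 is from a variable-slope sigmoidal fit; values are triplicate arithmetic means.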

[3] = Inhibition of Candida albicans 122 1,3-beta-D-glucan synthase subunit FKS1p C1946A mutant; method in brief: as §1
[4] = system: Candida albicans; test: Antimicrobial activity against Candida albicans 121 harboring FKS1 G4082A mutant gene and FKS1 hotspot2 R1361H mutant gene by M27-A3 method; type: functional
Method in brief: (§2)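 Broth microdilution per CLSI M27-A3 in RPMI 1640, done in triplicate on three separate days. Each strain was tested with and without 50% human serum. C. krusei ATCC 6258 and C. parapsilosis ATCC 22019 served as QC strains. Arithmetic means are reported, and geometric means were used for comparison.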

[5] = system: Candida albicans; test: Antimicrobial activity against Candida albicans 122 harboring FKS1 C1946A mutant gene and FKS1 hotspot1 P649H mutant gene by M27-A3 method in presence of 50% human serum; type: functional; method in brief: as §2
[6] = system: Candida albicans; test: Antimicrobial activity against Candida albicans A15 harboring FKS1 T1933Y mutant gene and FKS1 hotspot1 S645S/P mutant gene by M27-A3 method in presence of 50% human serum; type: functional; method in brief: as §2
[7] = system: Candida albicans; test: Activity at Candida albicans 177 1,3-beta-D-glucan synthase subunit FKS1p T1922C mutant
Method in brief: (§3)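 Product-entrapped 1,3-β-D-glucan synthase from cells grown in YPD at 37°C to early stationary phase. Wells held 50 mM HEPES pH 7.5, 10% glycerol, 1.5 mg/ml BSA, 25 mM KF, 1 mM EDTA, 25 μM GTP-γ-S, 1 μg enzyme and [3H]UDPG (0.015–2 mM). Reactions ran 60 min at 25°C. Vmax and Km came from Lineweaver-Burke plots, in triplicate.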

[8] = Inhibition of Candida albicans 36082 1,3-beta-D-glucan synthase subunit FKS1p; method in brief: as §1
[9] = system: Candida albicans; test: Antimicrobial activity against Candida albicans 177 harboring FKS1 T1922C mutant gene and FKS1 hotspot1 F641S mutant gene by M27-A3 method; type: functional; method in brief: as §2
[10] = Inhibition of Candida albicans 85 1,3-beta-D-glucan synthase subunit FKS1p C1934T mutant; method in brief: as §1
[11] = system: Candida albicans; test: Antimicrobial activity against Candida albicans 36082 by M27-A3 method in presence of 50% human serum; type: functional; method in brief: as §2
[12] = system: Candida albicans; test: Antimicrobial activity against Candida albicans A15-10 harboring FKS1 T1933C mutant gene and FKS1 hotspot1 S645P mutant by M27-A3 method in presence of 50% human serum; type: functional; method in brief: as §2
[13] = system: Candida albicans; test: Antimicrobial activity against Candida albicans 205 harboring FKS1 T1933C mutant gene and FKS1 hotspot1 S645P mutant gene by M27-A3 method; type: functional; method in brief: as §2
[14] = system: Candida albicans; test: Antimicrobial activity against Candida albicans A15 harboring FKS1 T1933Y mutant gene and FKS1 hotspot1 S645S/P mutant gene by M27-A3 method; type: functional; method in brief: as §2
[15] = system: Candida albicans; test: Antimicrobial activity against Candida albicans 85 harboring FKS1 C1934T mutant gene and FKS1 hotspot1 S645F mutant gene by M27-A3 method; type: functional; method in brief: as §2
[16] = Inhibition of Candida albicans 205 1,3-beta-D-glucan synthase subunit FKS1p T1933C mutant; method in brief: as §1
[17] = system: Candida albicans; test: Antimicrobial activity against Candida albicans 1002 by M27-A3 method; type: functional
Method in brief: (§4)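 Broth microdilution per CLSI M27-A3 in RPMI 1640, with and without 50% human serum, in triplicate. C. krusei ATCC 6258 and C. parapsilosis ATCC 22019 served as quality-control strains. MIC reported as arithmetic mean of three repetitions on separate days.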

[18] = system: Candida albicans; test: Activity at Candida albicans 89 1,3-beta-D-glucan synthase subunit FKS1p C1934A mutant; method in brief: as §3
[19] = system: Candida albicans SC5314; test: Activity at Candida albicans SC5314 1,3-beta-D-glucan synthase subunit FKS1p
Method in brief: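 Glucan synthase from cells grown at 37°C with vigorous shaking to early stationary phase in YPD. Membrane enzyme enriched by product entrapment. Serial echinocandin dilutions; ANF controls held 1% DMSO. Reaction started by adding enzyme, run 60 min at 25°C in a filtration polymerization assay, stopped on ice. IC50 from a variable-slope sigmoidal fit; means of three repetitions on separate days.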

[20] = system: Candida albicans; test: Activity at Candida albicans 85 1,3-beta-D-glucan synthase subunit FKS1p C1934T mutant; method in brief: as §3
[21] = system: Candida albicans; test: Antimicrobial activity against Candida albicans 2762 harboring FKS1 T1922C mutant gene and FKS1 hotspot1 F641S mutant gene by M27-A3 method in presence of 50% human serum; type: functional; method in brief: as §2
[22] = system: Candida albicans; test: Activity at Candida albicans 119 1,3-beta-D-glucan synthase subunit FKS1p T1921C mutant; method in brief: as §3
[23] = system: Candida albicans; test: Antimicrobial activity against Candida albicans 2762 harboring FKS1 T1922C mutant gene and FKS1 hotspot1 F641S mutant gene by M27-A3 method; type: functional; method in brief: as §2
[24] = Inhibition of Candida albicans 90028 1,3-beta-D-glucan synthase subunit FKS1p; method in brief: as §1
[25] = system: Candida albicans; test: Antimicrobial activity against Candida albicans 89 harboring FKS1 C1934A mutant gene and FKS1 hotspot1 S645Y mutant gene by M27-A3 method in presence of 50% human serum; type: functional; method in brief: as §2
[26] = system: Candida albicans; test: Antimicrobial activity against Candida albicans 3107 by M27-A3 method; type: functional; method in brief: as §2
[27] = Inhibition of Candida albicans A15-10 1,3-beta-D-glucan synthase subunit FKS1p T1933C mutant; method in brief: as §1
[28] = system: Candida albicans; test: Antimicrobial activity against Candida albicans 90028 by M27-A3 method; type: functional; method in brief: as §4
[29] = system: Candida albicans; test: Antimicrobial activity against Candida albicans 90028 by M27-A3 method in presence of 50% human serum; type: functional; method in brief: as §2
[30] = system: Candida albicans; test: Antimicrobial activity against Candida albicans 90 harboring FKS1 G4082R mutant gene and FKS1 hotspot2 R1361R/H mutant gene by M27-A3 method in presence of 50% human serum; type: functional; method in brief: as §2
[31] = Inhibition of Candida albicans 89 1,3-beta-D-glucan synthase subunit FKS1p C1934A mutant; method in brief: as §1

## CCCCCOc1ccc(-c2ccc(-c3ccc(C(=O)N[C@H]4C[C@@H](O)[C@@H](O)NC(=O)[C@@H]5[C@@H](O)[C@@H](C)CN5C(=O)[C@H]([C@@H](C)O)NC(=O)[C@H]([C@H](O)[C@@H](O)c5ccc(O)cc5)NC(=O)[C@@H]5C[C@@H](O)CN5C(=O)[C@H]([C@@H](C)O)NC4=O)cc3)cc2)cc1 [ANIDULAFUNGIN] ({pTerphenylCO(4''-OnC5H11)}-[Orn(4R-OH,5R-OH)]T[Hyp][hTyr(3S-OH,4S-OH)]T[Pro(3S-OH,4S-Me)]; lactam 1-C)
[1]
  IC50: 0.0113 µg/mL (≈ 0.00991 µM)
  Ki: 0.00677 µg/mL (≈ 0.00594 µM)
[2]
  IC50: 1.152 µg/mL (≈ 1.01 µM)
  Ki: 4.15411 µg/mL (≈ 3.64 µM)
[3]
  IC50: 0.491 µg/mL (≈ 0.431 µM)
  Ki: 0.64607 µg/mL (≈ 0.567 µM)
[4]
  MIC: 0.25 µg/mL (≈ 0.219 µM)
[5]
  MIC: 8 µg/mL
[6]
  MIC: 2 µg/mL
[7]
  Km: 50 µM
  Vmax: 4.4 nmol/min
[8]
  IC50: 0.00151 µg/mL (≈ 0.00132 µM)
  Ki: 0.00143 µg/mL (≈ 0.00125 µM)
[9]
  MIC: 0.83 µg/mL (≈ 0.728 µM)
[10]
  IC50: 0.787 µg/mL (≈ 0.69 µM)
  Ki: 0.44593 µg/mL (≈ 0.391 µM)
[11]
  MIC: 0.12 µg/mL
[12]
  MIC: 8 µg/mL
[13]
  MIC: 1.33 µg/mL (≈ 1.17 µM)
[14]
  MIC: 0.5 µg/mL (≈ 0.438 µM)
[15]
  MIC: 2 µg/mL (≈ 1.75 µM)
[16]
  IC50: 0.989 µg/mL (≈ 0.867 µM)
  Ki: 3.2231 µg/mL (≈ 2.83 µM)
[17]
  MIC: 0.06 µg/mL (≈ 0.0526 µM)
[18]
  Km: 61 µM
  Vmax: 2.51 nmol/min
[19]
  Km: 125 µM
  Vmax: 6.72 nmol/min
[20]
  Km: 25 µM
  Vmax: 1.83 nmol/min
[21]
  MIC: 4 µg/mL
[22]
  Km: 54 µM
  Vmax: 2.54 nmol/min
[23]
  MIC: 1 µg/mL (≈ 0.877 µM)
[24]
  IC50: 0.00183 µg/mL (≈ 0.0016 µM)
  Ki: 0.00063 µg/mL (≈ 0.000553 µM)
[25]
  MIC: 8 µg/mL
[26]
  MIC: 0.03 µg/mL (≈ 0.0263 µM)
[27]
  IC50: 0.901 µg/mL (≈ 0.79 µM)
  Ki: 2.5637 µg/mL (≈ 2.25 µM)
[28]
  MIC: 0.03 µg/mL (≈ 0.0263 µM)
[29]
  MIC: 0.25 µg/mL
[30]
  MIC: 4 µg/mL
[31]
  IC50: 2.739 µg/mL (≈ 2.4 µM)
  Ki: 1.16337 µg/mL (≈ 1.02 µM)
